# Source: article PMC2948851 (European journal of pharmacology, 2010)
# Marks after values point to notes of the source that are not given here.
# Legend:
# Format in all cases: cell-based
# [1] = molecular target: human P2Y12 receptor R256Q mutant (Homo sapiens, UniProt Q9H244, R256Q); experiment: cAMP assay, CHO-K1 cells expressing R256Q mutant P2Y12
# [2] = molecular target: human P2Y12 receptor F104S mutant (Homo sapiens, UniProt Q9H244, F104S); experiment: cAMP assay, CHO-K1 cells expressing F104S mutant P2Y12
# Sequence of human P2Y12 receptor F104S mutant (Q9H244 whole entry F104S): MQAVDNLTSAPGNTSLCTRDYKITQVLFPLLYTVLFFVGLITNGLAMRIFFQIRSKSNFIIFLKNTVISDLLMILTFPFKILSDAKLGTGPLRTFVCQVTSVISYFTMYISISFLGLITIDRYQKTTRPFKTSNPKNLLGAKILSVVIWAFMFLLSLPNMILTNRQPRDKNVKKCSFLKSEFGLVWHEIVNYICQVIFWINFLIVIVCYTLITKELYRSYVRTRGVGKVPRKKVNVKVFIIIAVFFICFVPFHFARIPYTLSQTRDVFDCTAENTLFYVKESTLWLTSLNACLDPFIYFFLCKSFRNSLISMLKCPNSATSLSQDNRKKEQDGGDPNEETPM
# [3] = molecular target: human P2Y12 receptor R256Q/R265W double mutant (Homo sapiens, UniProt Q9H244, R256Q/R265W); experiment: cAMP assay, CHO-K1 cells expressing R256Q/R265W double mutant P2Y12
# Sequence of human P2Y12 receptor R256Q/R265W double mutant (Q9H244 whole entry R256Q/R265W): as the sequence (Q9H244 whole entry F104S) above, with S104F, R256Q, R265W counted along it
# [4] = molecular target: human P2Y12 receptor wild-type (Homo sapiens, UniProt Q9H244)
# Sequence of human P2Y12 receptor wild-type (Q9H244 whole entry): as the sequence (Q9H244 whole entry F104S) above, with S104F counted along it
# In short: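 CHO-K1 stably expressing N-terminally HA-tagged human P2Y12 (Ham's F-12, 10% FBS, 500 µg/ml hygromycin B); [3H]adenine-labelled overnight, 0.4 mM IBMX 10 min, then 20 µM forskolin with ADP (0.01–10 µM) and/or antagonist (0.001–1 µM, against 10 µM ADP) 5 min, 37°C. TCA stop; [3H]cAMP/([3H]ATP+[3H]cAMP) conversion, normalized to forskolin alone; IC50 calculated; mean ± S.E.M., n=3.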
# [5] = molecular target: human P2Y12 receptor R256T mutant (Homo sapiens, UniProt Q9H244, R256T); experiment: cAMP assay, CHO-K1 cells expressing R256T mutant P2Y12
# Sequence of human P2Y12 receptor R256T mutant (Q9H244 whole entry R256T): as the sequence (Q9H244 whole entry F104S) above, with S104F, R256T counted along it
# [6] = molecular target: human P2Y12 receptor H253S mutant (Homo sapiens, UniProt Q9H244, H253S); experiment: cAMP assay, CHO-K1 cells expressing H253S mutant P2Y12
# Sequence of human P2Y12 receptor H253S mutant (Q9H244 whole entry H253S): as the sequence (Q9H244 whole entry F104S) above, with S104F, H253S counted along it
# [7] = molecular target: human P2Y12 receptor F198P mutant (Homo sapiens, UniProt Q9H244, F198P); experiment: cAMP assay, CHO-K1 cells expressing F198P mutant P2Y12
# Sequence of human P2Y12 receptor F198P mutant (Q9H244 whole entry F198P): as the sequence (Q9H244 whole entry F104S) above, with S104F, F198P counted along it
# [8] = molecular target: human P2Y12 receptor R265W mutant (Homo sapiens, UniProt Q9H244, R265W); experiment: cAMP assay, CHO-K1 cells expressing R265W mutant P2Y12
# Sequence of human P2Y12 receptor R265W mutant (Q9H244 whole entry R265W): as the sequence (Q9H244 whole entry F104S) above, with S104F, R265W counted along it
# [9] = molecular target: human P2Y12 receptor Y109S mutant (Homo sapiens, UniProt Q9H244, Y109S); experiment: cAMP assay, CHO-K1 cells expressing Y109S mutant P2Y12
# Sequence of human P2Y12 receptor Y109S mutant (Q9H244 whole entry Y109S): as the sequence (Q9H244 whole entry F104S) above, with S104F, Y109S counted along it
# [10] = molecular target: human P2Y12 receptor S288P mutant (Homo sapiens, UniProt Q9H244, S288P); experiment: cAMP assay, CHO-K1 cells expressing S288P mutant P2Y12
# Sequence of human P2Y12 receptor S288P mutant (Q9H244 whole entry S288P): as the sequence (Q9H244 whole entry F104S) above, with S104F, S288P counted along it
# [11] = CHO-K1, read-out: inhibition of cAMP at 10 μM ADP
# Sequence of human P2Y12 receptor R256Q mutant (Q9H244 whole entry R256Q): as the sequence (Q9H244 whole entry F104S) above, with S104F, R256Q counted along it
compound,measurement,setting,value
"Nc1ncnc2c1ncn2[C@@H]1O[C@H](COP(=O)(O)OP(=O)(O)O)[C@@H](O)[C@H]1O [ADP, Adenosine diphosphate]",IC50,[1],570 ± 30 nM
same,Max. inhibition by ADP (% of control),"[1]; R256Q construct, CHO-K1, 20 μM forskolin, cAMP",75.32 ± 6.91 (3) % of control
same,IC50,[2],60 ± 10 nM
same,Max. inhibition by ADP (% of control),"[2]; F104S construct, CHO-K1, 20 μM forskolin, cAMP",77.7 ± 1.12 (3) % of control
same,increase of potency of activation by ADP vs wild-type,[2]; F104S vs wild-type,5 fold
same,IC50,[3],6460 ± 190 nM
same,Max. inhibition by ADP (% of control),"[3]; R256QR265W construct, CHO-K1, 20 μM forskolin, cAMP",56.68 ± 6.32 ^a (3) % of control
same,IC50,[4],250 ± 40 nM
same,inhibition at 10 µM,"[4]; CHO-K1, read-out: cAMP inhibition at 10 μM ADP, wild-type, 10 μM ADP",~85%
same,Max. inhibition by ADP (% of control),"[4]; Wild-type construct, CHO-K1, 20 μM forskolin, cAMP",85.37 ± 2.14 (3) % of control
same,IC50,[5],290 ± 50 nM
same,Max. inhibition by ADP (% of control),"[5]; R256T construct, CHO-K1, 20 μM forskolin, cAMP",79.53 ± 4.83 (3) % of control
same,IC50,[6],350 ± 210 nM
same,inhibition at 10 µM,[6]; [11],~60%
same,Max. inhibition by ADP (% of control),"[6]; H253S construct, CHO-K1, 20 μM forskolin, cAMP",62.21 ± 1.93 (3) % of control
same,IC50,[7],150 ± 50 nM
same,inhibition at 10 µM,"[7]; CHO-K1, read-out: maximal inhibition of cAMP level at 10 μM ADP",~40%
same,Max. inhibition by ADP (% of control),"[7]; F198P construct, CHO-K1, 20 μM forskolin, cAMP",40.37 ± 10.64 ^b(3) % of control
same,IC50,[8],450 ± 210 nM
same,inhibition at 10 µM,[8]; [11],~60%
same,Max. inhibition by ADP (% of control),"[8]; R265W construct, CHO-K1, 20 μM forskolin, cAMP",58.01 ± 3.08 ^a (3) % of control
same,IC50,[9],170 ± 90 nM
same,inhibition at 10 µM,"[9]; CHO-K1, read-out: cAMP inhibition at 10 μM ADP",~20%
same,Max. inhibition by ADP (% of control),"[9]; Y109S construct, CHO-K1, 20 μM forskolin, cAMP",31.96 ± 0.15 ^b (3) % of control
same,IC50,[10],40 ± 10 nM
same,Max. inhibition by ADP (% of control),"[10]; S288P construct, CHO-K1, 20 μM forskolin, cAMP",68.89 ± 6.24 (3) % of control
same,left shift of ADP concentration curve vs wild-type,[10]; S288P vs wild-type,about 4 fold
CSCCNc1nc(SCCC(F)(F)F)nc2c1ncn2[C@@H]1O[C@H](COP(=O)(O)OP(=O)(O)C(Cl)(Cl)P(=O)(O)O)[C@@H](O)[C@H]1O [AR-C69931MX],shift of AR-C69931MX concentration curve vs wild-type,"[1]; R256Q, in the presence of 10 μM ADP",leftward shift
same,shift of AR-C69931MX concentration curve vs wild-type,"[3]; R256QR265W, in the presence of 10 μM ADP",leftward shift
same,antagonism effect of AR-C69931MX at 10 nM,"[4]; wild-type, 10 nM AR-C69931MX, 10 μM ADP",did not occur
same,AR-C69931MX concentration required to completely inhibit 10 μM ADP-induced inhibition of cAMP,"[4]; wild-type, 10 μM ADP",1 µM
same,AR-C69931MX concentration enough to block ADP (10 μM)-induced activation,"[5]; R256T, 10 μM ADP",100 nM
same,shift of AR-C69931MX concentration curve vs wild-type,"[5]; R256T, in the presence of 10 μM ADP",significant left shift
same,AR-C69931MX concentration enough to block ADP-induced activation,"[8]; R265W, 10 μM ADP",30 nM
same,shift of AR-C69931MX concentration curve vs wild-type,"[8]; R265W, in the presence of 10 μM ADP, compared to R256Q and R256T",even more leftward shift
